Screening results from PubChem BioAssay.
Shown are actives, neighbours in structure and some others; about 2.9% of the full set was active somewhere.
VIM-2 inhibitor: blocks Pseudomonas aeruginosa VIM-2 metallo-beta-lactamase | purified VIM-2, nitrocefin hydrolysis, epi-absorbance fluorescence | inhibition, % at 5.6 µM | 290,000 compounds, 0.89% hits | AID 1527;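 active = inhibition above the mean of all tested compounds plus 3 SD, cutoff set per screening run, cut at about 7.5% in these data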;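 also: red hydrolysis product quenches plate fluorescence so inhibitors raise well fluorescence; 0% = enzyme with DMSO and 100% = DMSO without enzyme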
NALP1 inh: inhibitors of NALP1 inflammasome in yeast; AID 2071; inhibition, % at 10 µM; S. cerevisiae NALP1/ASC/caspase-1 growth, X-gal OD620, 72 h; 280,000 compounds, 0.61% hits; in the data active = inhibition mostly above about 24%, no sharp cut-off; inactive = mostly below about 32%
FID counter: displaces DNA intercalator in HCV helicase counter-screen | DNA fluorescent intercalator displacement, fluorescence | inhibition, % at 7.9 µM | AID 1845 | 290,000 compounds, 0.17% hits; in the data active = inhibition above about 37%;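 also: 0% = vehicle and 100% = reference compound; higher means more ethidium bromide displaced from hairpin DNA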
Mot1-301 SUMO: SUMOylation pathway inhibition by Mot1-301 growth rescue. S. cerevisiae Mot1-301 growth rescue, ATP luminescence, 38.5C; percent above DMSO median, 100 means doubled. growth rescue, % at 18.8 µM. 320,000 compounds, 1% hits;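 active = every valid replicate shows activation above 250% relative to neutral control wells; inactive = the rest, any valid replicate at or below 250%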;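 also: OY570 slx delta 5 strain wells were the positive control but not used for scaling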
UBC9 SUMO inh: inhibitors of human SUMOylation (UBC9). 290,000 compounds, 0.36% hits. HTRF SUMOylation assay, SAE1/SAE2 + UBC9, in vitro. inhibition, % at 35 µM. P63279; in the data active = inhibition above about 50%, passing the limit was not always enough
Target sequence (P63279 whole entry, looked up): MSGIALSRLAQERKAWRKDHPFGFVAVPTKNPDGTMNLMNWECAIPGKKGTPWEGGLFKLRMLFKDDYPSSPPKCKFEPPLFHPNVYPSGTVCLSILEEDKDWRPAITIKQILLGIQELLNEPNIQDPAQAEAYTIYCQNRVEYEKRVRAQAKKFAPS
IMP-1 inh: inhibitors of Pseudomonas aeruginosa IMP-1 metallo-beta-lactamase | purified IMP-1, nitrocefin hydrolysis, epi-absorbance fluorescence | AID 1556 | 290,000 compounds, 0.45% hits | inhibition, % at 5.6 µM;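 active = inhibition above the mean plus 3 SD of all compounds in the same screening run, cut at about 4.5% in these data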;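 also: 0% = IMP-1 with DMSO and 100% = DMSO wells lacking enzyme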
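Material – recombinant IMP-1 enzyme, purified · Amount – IMP-1 0.2 nM before substrate addition · Medium – HEPES buffer pH 7.1 with ZnSO4 and Brij 35 · Timing – 25 °C, 15 min preincubation, 25 min reaction · Measured by – plate fluorescence quenching by hydrolysis product, ex 480/em 530 nm · Read-out – percent enzyme inhibition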
Active calls of the source: *; . = not tested or not shown; + = active, no number.

SMILES	VIM-2 inhibitor	NALP1 inh	FID counter	Mot1-301 SUMO	UBC9 SUMO inh	IMP-1 inh
O=C(c1ccc(Cl)cc1)c1c[nH]c(C(=O)NNc2ccccc2)c1	-1.9	0.5	-6.2	336.7*	-2.6	-0.5
COc1ccc(N2CC(O)=C(c3nc(-c4ccccc4)cs3)C2=N)cc1	0.0	.	-6.2	-10.4	-11.3	-1.0
COc1ccc2nc(COC(=O)c3cccs3)c(C(C)=O)[n+]([O-])c2c1	2.3	-17.5	0.9	-14.1	24.3	1.1
CC(C)(C)n1nc(-c2ccc(Cl)cc2)c2c(N)ncnc21	0.5	2.5	-4.7	7.1	24.8	-2.6
Nc1ccccc1SCc1csc(-c2ccc(Cl)cc2)n1	-3.4	40.2*	-9.2	21.7	8.3	-3.4
CCn1c(SCC(=O)NC2=NCCS2)nnc1C(C)NC(=O)c1ccc(Cl)cc1 (stereo not drawn)	-3.4	4.9	-24.4	4.8	1.2	-2.1
O=C(O)C(=O)Cc1c[nH]c2ccccc12	-1.4	21.7	-0.7	32.8	24.6	4.5*
CCOC(=O)C1=C(COC(=O)COc2ccccc2C#N)NC(=O)NC1C (stereo not drawn)	.	.	.	9.9	.	.
CCc1c(C)c2ccc(OCC(=O)N(C)C)c(C)c2oc1=O	9.8*	19.0	-14.1	177.3	8.2	-5.5
COc1ccc(-n2nc(C(=O)NCC(=O)NCCC3=CCCCC3)c3ccccc3c2=O)cc1OC	-1.3	9.3	-36.7	13.2	-4.4	1.4
Cc1ccc(/C(O)=C2\C(=O)C(=O)N(CCN(C)C)C2c2ccccc2F)cc1 (stereo not drawn)	-0.3	-2.7	-1.5	12.1	-18.5	-1.9
O=C1/C(=C/c2cccs2)CCC/C1=C\c1cccs1	-2.3	12.2	-19.6	24.3	30.3	5.6*
NC(=O)CCC(NC(=O)c1ccc(Cl)cc1)C(=O)O (stereo not drawn)	0.1	-2.0	0.1	.	5.2	0.6
O=C1/C(=C\c2ccco2)CCC/C1=C\c1ccco1	0.7	-6.7	-20.7	-18.6	51.9*	-0.8
O=S(=O)(Cc1ccc(Cl)cc1)c1ncc(CO)n1Cc1ccccc1	-0.8	4.9	-13.8	+	-9.5	-1.3
Cc1cc(C(=O)O)cc(Br)c1N	-2.6	18.9	-0.5	326.4*	13.8	-3.8
O=C(CCc1nc(-c2ccccc2)no1)NCc1cccnc1	-4.5	18.7	-1.5	-10.4	19.6	-2.2
Cc1cccn2c(=O)c3cc(C(=O)N4CCOCC4)n(C)c3nc12	8.2*	12.1	-11.1	-6.8	18.9	-1.0
O=c1oc2c(O)cccc2cc1-c1nc2ccccc2[nH]1	6.4	4.0	1.4	-4.3	13.8	7.2*
COc1ccc(C2(CNC(=O)Cc3ccc(OC)c(OC)c3)CCOCC2)cc1	-3.3	24.6*	-11.2	118.0	-11.3	-2.7
C#CCn1c(=NC(=O)c2cccs2)sc2cccc(OC)c21	2.2	2.7	0.2	-8.7	26.5	-2.2
c1coc(CN(Cc2ccco2)c2ncnc3c2oc2ccccc23)c1	0.1	3.8	-13.4	-7.4	-2.8	4.7*
O=C(CN1C(=O)S/C(=C\c2ccc(F)cc2)C1=O)Nc1cccc(S(=O)(=O)NCc2ccco2)c1	-3.6	-3.9	-8.7	2.3	-36.4	-2.9
CCC(CO)[n+]1c(C)cc(/C=C2\Sc3ccccc3N2Cc2ccccc2)cc1C (stereo not drawn)	-0.5	27.9	-7.2	-16.8	-0.8	9.9*
O=[N+]([O-])c1ccc2nc(CCCc3nc4ccc([N+](=O)[O-])cc4[nH]3)[nH]c2c1	-3.3	32.1*	13.4	5.2	68.6*	-2.8
SMILES	VIM-2 inhibitor	NALP1 inh	FID counter	Mot1-301 SUMO	UBC9 SUMO inh	IMP-1 inh
CCn1c(=O)c(C(C)=O)nc2ccccc21	-0.3	8.8	-0.7	-8.9	43.4	5.9*
CCOC(=O)C1=C(C)Nc2nnnn2C1c1c[nH]c2ccccc12 (stereo not drawn)	-1.9	45.7*	-7.5	126.6	8.0	0.5
CCOC(=O)c1c(-c2ccc(F)cc2)csc1NC(=O)c1c(-c2ccccc2)noc1C	-2.2	28.8	0.3	719.4*	-13.1	0.4
COc1ccc(NC(=O)CC(C)n2ccnc2)cc1 (stereo not drawn)	-2.0	9.0	-2.6	-7.8	7.6	-2.2
CN(C)C(=O)CSc1ccccc1C(=O)OCC(=O)NC1CC1	.	.	.	-1.3	.	.
CCN(CC)C(=O)c1sc(N2C(=O)Nc3ccccc3N2O)c(C(=O)OC)c1C	-1.1	-1.5	-48.4	19.2	20.6	-2.3
CCOC(=O)c1ccc(S(=O)(=O)NNC(=O)c2cccc(N(C)C)c2)cc1	-3.6	2.8	-18.2	-7.7	20.2	-4.9
COc1ccc(Cl)cc1NC(=O)Cn1nnc(C(=O)NCc2ccc3c(c2)OCO3)c1N	-0.9	6.3	-23.9	-7.4	25.4	17.9*
Cc1ccc(S(=O)(=O)N(C)c2nc3ccccc3[nH]c2=S)cc1	2.3	.	6.3	-2.5	-13.0	8.7*
COc1ccc(CNC(=O)c2ccc(Cn3cc(Br)cn3)o2)cc1	-1.4	19.2	-26.6	10.9	-6.2	-3.0
COc1ccc(CCNc2nc3ccccc3n3cnnc23)cc1OC	-1.6	2.2	-3.3	.	11.0	-2.7
Cc1ccc2c(c1)SC1=NC(c3ccccc3)(C(F)(F)F)NC(=O)N12 (stereo not drawn)	-1.2	-3.8	-1.3	-8.4	20.6	5.7*
CC(C)Sc1nc2ccccc2n2cnnc12	10.6*	7.6	-9.1	10.2	-11.0	-1.6
CCOC(=O)c1sc(NC(=O)CCN2C(=O)C3CCCCC3C2=O)cc1C (stereo not drawn)	.	.	.	1.2	.	.
CCCOc1ccc(N2C(=O)CC(N3CCC(c4nncn4CC)CC3)C2=O)cc1 (stereo not drawn)	-4.2	8.9	-16.8	307.3*	1.1	-2.6
CCn1cc(/C=C(\NC(=O)c2ccccc2Cl)C(=O)N2CCN(C)CC2)c2ccccc21	2.2	3.9	0.3	.	9.2	-0.3
CC(=O)N1N=C(c2ccc(Cl)cc2)CC1c1ccco1 (stereo not drawn)	9.9*	16.5	-15.3	-19.4	8.2	-1.2
COCCCn1c(C(=O)NCCN2CCOCC2)cc2c(=O)n3ccccc3nc21	2.3	3.7	-10.9	-15.5	49.5	-2.7
COc1ccc(S(=O)(=O)N2CCOC2CNC(=O)C(=O)NCCCN(C)C)cc1C (stereo not drawn)	-1.4	8.1	1.7	-4.3	10.5	-2.9
O=C(Nc1nccs1)C(c1ccccc1)N1CCCC1 (stereo not drawn)	-4.3	5.0	2.0	-17.4	-4.9	-4.0
CCCc1cc(NC(=O)COC(=O)c2nccnc2N)n(-c2ccccc2)n1	.	.	.	-9.3	.	.
Fc1cccc(Cl)c1Cc1noc(/C=C/c2ccccc2)n1	0.2	27.9*	-12.4	-6.1	11.6	0.0
